Reference: ChEMBL document CHEMBL2331243, “Discovery and mechanism study of SIRT1 activators that promote the deacetylation of fluorophore-labeled substrate” (J Med Chem, 2013)
Positions count from the first letter of the chain named. Activity calls are given as the source filed them. The rule behind the calls is not given here.

How the values were obtained:
[1] = biological target: NAD-dependent protein deacetylase sirtuin-1 (Homo sapiens, UniProt Q96EB6, V445A); assay: Activation of SIRT1 V445A mutant (unknown origin)
Summary of the method: (§1)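 His-tagged SIRT1 Q345A or V445A mutants were made by site-directed mutagenesis and expressed in E. coli, Ni-NTA purified. They were assayed under the same screening conditions as wild type: 750 μM NAD⁺, 31.25 μM ac-RHKK_ac-AMC, pH 8.0 Tris buffer, trypsin release of AMC, ex 340 / em 490 nm. Compounds came from 3-fold DMSO dilutions. EC1.5 (50% activity increase) was taken from a dose–response fit.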

[2] = biological target: NAD-dependent protein deacetylase sirtuin-1 (Homo sapiens, UniProt Q96EB6, Q345A); assay: Activation of SIRT1 Q345A mutant (unknown origin); summary of the method: as §1
[3] = biological target: T1, NAD-dependent protein deacetylase sirtuin-1 (Homo sapiens) (UniProt Q96EB6); assay: Activation of N-terminal His6-tagged SIRT1 (156 to 664 amino acid residues) (unknown origin) expressed in Escherichia coli BL21(DE3) using ac-RHKKac-AMC as substrate at 50 uM after 45 mins by fluorimetric analysis relative to control
T1 sequence (whole entry): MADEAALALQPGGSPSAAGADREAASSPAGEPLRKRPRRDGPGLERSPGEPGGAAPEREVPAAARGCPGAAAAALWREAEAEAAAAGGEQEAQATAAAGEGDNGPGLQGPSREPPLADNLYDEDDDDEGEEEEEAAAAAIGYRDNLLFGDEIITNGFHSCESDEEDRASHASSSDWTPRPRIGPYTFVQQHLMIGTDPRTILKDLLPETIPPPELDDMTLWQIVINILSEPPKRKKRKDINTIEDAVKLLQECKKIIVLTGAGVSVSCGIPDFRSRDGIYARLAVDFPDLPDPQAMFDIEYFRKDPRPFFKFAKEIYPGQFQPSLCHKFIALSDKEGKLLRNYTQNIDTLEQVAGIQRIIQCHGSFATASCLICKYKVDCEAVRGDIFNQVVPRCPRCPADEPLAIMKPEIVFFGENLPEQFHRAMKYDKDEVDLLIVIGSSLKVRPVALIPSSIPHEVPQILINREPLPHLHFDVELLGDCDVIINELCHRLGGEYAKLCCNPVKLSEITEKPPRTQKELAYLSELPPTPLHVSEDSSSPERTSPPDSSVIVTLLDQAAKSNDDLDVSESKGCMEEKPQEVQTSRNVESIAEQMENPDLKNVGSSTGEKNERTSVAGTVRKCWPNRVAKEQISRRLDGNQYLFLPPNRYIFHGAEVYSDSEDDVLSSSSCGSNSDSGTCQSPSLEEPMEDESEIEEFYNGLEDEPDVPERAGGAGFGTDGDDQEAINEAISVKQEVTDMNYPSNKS
Summary of the method: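 Fluorogenic deacetylation screen: 1 μM SIRT1 with 750 μM NAD⁺ and 31.25 μM ac-RHKK_ac-AMC in Tris buffer (25 mM Tris, 137 mM NaCl, 2.7 mM KCl, 1 mM MgCl₂, pH 8.0). Compounds at 50 μM from DMSO stocks; DMSO alone as blank. Trypsin then releases AMC from deacetylated peptide; fluorescence read at 340/490 nm.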

[4] = biological target: T2, NAD-dependent protein deacetylase sirtuin-1 (Homo sapiens, UniProt Q96EB6); assay: Activation of N-terminal His6-tagged SIRT1 (156 to 664 amino acid residues) (unknown origin) expressed in Escherichia coli BL21(DE3) using ac-RHKKac-AMC as substrate after 45 mins by fluorometric analysis
T2 sequence (Q96EB6 whole entry): T1 sequence (whole entry)

[5] = Stability of the compound in cultured medium assessed as compound remaining at 100 uM after 30 mins; assay type: physicochemical; conditions: 6 h, in the assay text read “after 6 hrs” for “after 30 mins”
Summary of the method: (§2)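 MCF-7 cells were exposed to 100 μM compound for 0–360 min. Medium and acetonitrile-treated washed cells were collected separately at each time point. Compound spiked into fresh cell-free medium and handled the same way served as control. Samples were centrifuged and quantified by reversed-phase HPLC.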

[6] = biological target: T1, NAD-dependent protein deacetylase sirtuin-1 (Homo sapiens); assay: Activation of SIRT1 in human MCF7 cells assessed as reduction in doxorubicin-induced acetyl-p53 level at 60 uM after 6 hrs by Western blotting analysis; assay type: cell-based
Summary of the method: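 MCF-7 cells were seeded at 1 × 10⁵ per well in DMEM with 10% FCS and grown 24 h at 37 °C, 5% CO₂. Graded compound concentrations were added together with 0.1 μM TSA and 5 μM doxorubicin for 6 h. Lysate (50 μg protein) was run on a 9% gel and blotted with an anti-acetyl-p53 (Lys382) polyclonal antibody at 4 °C overnight, then HRP anti-rabbit IgG with chemiluminescence.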

MCF7 = assay: Drug uptake in human MCF7 cells at 100 uM measured at 30 mins; assay type: ADME, cell-based; conditions: mcf7, 0.5 h; summary of the method: as §2
[7] = Stability of the compound in cultured medium at 100 uM after 30 mins; assay type: physicochemical; conditions: 0.5 h; summary of the method: as §2
[8] = Stability of the compound in fresh cell medium at 100 uM after 120 mins; assay type: physicochemical; conditions: 2 h; summary of the method: as §2
[9] = test system: NAD-dependent protein deacetylase sirtuin-1 (Homo sapiens), Q96EB6 [UNDEFINED MUTATION]; assay: Ratio of EC50 for SIRT1 V445A mutant (unknown origin) to EC50 for wild type SIRT1 (unknown origin)
[10] = test system: NAD-dependent protein deacetylase sirtuin-1 (Homo sapiens), Q96EB6 [UNDEFINED MUTATION]; assay: Ratio of EC50 for SIRT1 Q345A mutant (unknown origin) to EC50 for wild type SIRT1 (unknown origin)
[11] = test system: T3, NAD-dependent protein deacetylase sirtuin-1 (Homo sapiens), Q96EB6 [Q345A]; assay: Activation of SIRT1 Q345A mutant (unknown origin) at 10 uM relative to control
T3 sequence (whole entry): T1 sequence (whole entry) with Q345A

[12] = test system: T4, NAD-dependent protein deacetylase sirtuin-1 (Homo sapiens), Q96EB6 [V445A]; assay: Activation of SIRT1 V445A mutant (unknown origin) at 10 uM relative to control
T4 sequence (whole entry): T1 sequence (whole entry) with V445A

Chain of NAD-dependent protein deacetylase sirtuin-1 (Homo sapiens, UniProt Q96EB6, V445A) (Q96EB6 2-747 V445A limits assumed): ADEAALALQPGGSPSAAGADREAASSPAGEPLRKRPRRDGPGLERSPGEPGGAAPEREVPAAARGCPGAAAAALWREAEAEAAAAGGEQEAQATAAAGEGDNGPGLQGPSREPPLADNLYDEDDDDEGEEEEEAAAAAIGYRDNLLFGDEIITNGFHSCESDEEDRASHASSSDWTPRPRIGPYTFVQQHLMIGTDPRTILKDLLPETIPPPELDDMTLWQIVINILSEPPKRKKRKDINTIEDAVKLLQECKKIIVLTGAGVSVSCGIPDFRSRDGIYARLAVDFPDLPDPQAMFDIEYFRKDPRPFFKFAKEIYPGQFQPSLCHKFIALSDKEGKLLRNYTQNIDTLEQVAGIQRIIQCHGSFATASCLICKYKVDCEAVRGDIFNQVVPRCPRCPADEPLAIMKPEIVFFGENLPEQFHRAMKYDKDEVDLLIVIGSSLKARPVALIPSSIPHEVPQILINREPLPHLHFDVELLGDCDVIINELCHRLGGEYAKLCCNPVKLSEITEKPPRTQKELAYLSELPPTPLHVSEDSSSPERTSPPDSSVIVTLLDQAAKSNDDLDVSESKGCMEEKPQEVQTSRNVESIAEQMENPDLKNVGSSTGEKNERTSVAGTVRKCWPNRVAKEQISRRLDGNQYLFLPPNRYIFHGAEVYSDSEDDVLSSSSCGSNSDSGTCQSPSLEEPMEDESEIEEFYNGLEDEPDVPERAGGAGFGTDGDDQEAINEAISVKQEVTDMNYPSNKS
Chain of NAD-dependent protein deacetylase sirtuin-1 (Homo sapiens, UniProt Q96EB6, Q345A) (Q96EB6 2-747 Q345A limits assumed): as the sequence (Q96EB6 2-747 V445A limits assumed) above, with Q344A, A444V counted along it

O=C(N/N=C/c1cc(Br)c(O)c(Br)c1O)c1ccc2cc(Br)ccc2c1
EC50 [1]: 4.8 µM | EC50 [2]: 12.2 µM | max activation [3]: 647% | EC50 [4]: 2.7 µM | Stability [5]: 20 µM | Activity [6]: inactive | Drug uptake (MCF7): Active | Stability [7]: Stable | Stability [8]: Stable | Ratio EC50 [9]: 2 | Ratio EC50 [10]: 4 | max activation [11]: 237% | max activation [12]: 353%
